Experimental data: ChEMBL document CHEMBL4814013, “Scaffold repurposing of fendiline: Identification of potent KRAS plasma membrane localization inhibitors” (Eur J Med Chem, 2021)
Activity calls are given as the source filed them. No cut-off for these calls is given here.

Columns and labels:
[1] = test system: MDCK; experiment: Inhibition of ASM in dog MDCK cells co-expressing recombinant full length mGFP-tagged KRAS G12V mutant and mCherry-CAAX assessed as reduction in plasma membrane localization of KRAS mutant incubated for 48 hrs by confocal microscopic analysis relative to control; format: cell membranes; details: Canis lupus familiaris
Procedure, shortened: (§1)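 MDCK cells stably co-expressing mGFP-KRAS G12V or mGFP-LactC2 with mCherry-CAAX (HRAS 179–189 C181S/C184S) grown on coverslips in DMEM/10% FBS. Treated 48 h with 0.1% DMSO or graded drug, fixed in 4% paraformaldehyde, then quantitative confocal imaging. Mislocalization scored as the Manders fraction of mCherry-CAAX co-localizing with the GFP probe. IC50 and Emax from three independent experiments.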

[2] = Inhibition of ASM in dog MDCK cells co-expressing recombinant full length mGFP-tagged KRAS G12V mutant and mCherry-CAAX assessed as reduction in plasma membrane localization of KRAS mutant incubated for 48 hrs by confocal microscopic analysis; format: cell membranes, Canis lupus familiaris; procedure, shortened: as §1
[3] = test system: MDCK; experiment: Cytotoxicity against dog MDCK cells at 30 uM; format: functional, cell-based; details: Canis lupus familiaris

| SMILES | Emax [1] | IC50 [2] | Activity [3] |
| --- | --- | --- | --- |
| COc1ccc([C@@H](C)N(C/C=C/c2ccccc2)CCN2CCN(C)CC2)cc1 | 0.84 | 14.8 µM | inactive |
| CCN(CC)CCN(CC=C(c1ccccc1)c1ccccc1)[C@H](C)c1ccc(OC)cc1 | 0.89 |  | Active |
| CCN(CC=C(c1ccccc1)c1ccccc1)[C@H](C)c1ccc(OC)cc1 | 0.84 | 10.6 µM | inactive |
| COc1ccc([C@@H](C)N(CC=C(c2ccccc2)c2ccccc2)CCN2CCOCC2)cc1 | 0.86 | 4.4 µM | inactive |
| C[C@H](c1ccc(Cl)cc1)N(CC=C(c1ccccc1)c1ccccc1)CCN1CCN(C)CC1 | 0.7 | 3.8 µM | Active |
| COc1ccc([C@@H](C)N(CC=C(c2ccccc2)c2ccccc2)CCO)cc1 | 0.72 | 0.2 µM | inactive |
| C[C@H](c1ccc([N+](=O)[O-])cc1)N(CC=C(c1ccccc1)c1ccccc1)CCN1CCN(C)CC1 | 0.62 | 5.2 µM | Active |
| C=CCN(CCN1CCN(C)CC1)[C@H](C)c1ccc(OC)cc1 | 0.76 | 59.3 µM | inactive |
| COc1ccc([C@@H](C)N(CC=C(c2ccccc2)c2ccccc2)CC(=O)N2CCN(C)CC2)cc1 | 0.73 | 1.1 µM | inactive |
| C[C@H](c1cccc(Cl)c1)N(CC=C(c1ccccc1)c1ccccc1)CCN1CCN(C)CC1 | 0.77 | 11.2 µM | Active |
| COc1cccc([C@@H](C)N(CC=C(c2ccccc2)c2ccccc2)CCN2CCN(C)CC2)c1 | 0.75 | 2.8 µM | Active |
| COc1ccc([C@@H](C)N(CC=C(c2ccccc2)c2ccccc2)CCN2CCNCC2)cc1 | 0.86 | 1.3 µM | Active |
| COc1ccc([C@@H](C)N(CC=C(c2ccccc2)c2ccccc2)CCN2CCNC(=O)C2)cc1 | 0.81 | 7.7 µM | inactive |
